Results: ChEMBL document CHEMBL4138217, “Discovery of a novel series of α-terpineol derivatives as promising anti-asthmatic agents: Their design, synthesis, and biological evaluation” (2018)

Experiments:
[1] = test system: Smooth muscle of trachea; assay: Anti-asthmatic activity in guinea pig tracheal smooth muscle ring assessed as reduction in acetylcholine-induced muscle contractions after 60 mins; assay type: functional, tissue-based; details: Cavia porcellus
Outline: (§1)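 Guinea pig tracheal rings were held in Krebs-Henseleit at 36.5±0.5°C under 95% O2/5% CO2, at 1.0 g resting tension with 60-min equilibration. Isometric tension was recorded after acetylcholine-induced contraction. The read-out was percentage change in smooth muscle tension with compound, as means±S.D (n=10).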

[2] = biological target: Adrenergic receptor beta (Rattus norvegicus) (UniProt P18090+P10608+P26255); assay: Agonist activity at beta-adrenergic receptor in rat airway smooth muscle cells assessed as reduction in acetylcholine-induced muscle contractions by measuring cAMP levels after 18 hrs post acetylcholine stimulation by ELISA (reference value: 8.402 +/- 0.041 nmol/l); assay type: functional
Outline: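 Rat airway smooth muscle cells (passages 4–6) were seeded at 5×10^4/mL and grown for 48 h. They were stimulated with acetylcholine 0.33 mmol/L for 4 h, then exposed to compound for 18 h. Cells were trypsinized (0.25%, 2 min) and sonicated, and cAMP in the supernatant was measured by ELISA.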

[3] = test system: Smooth muscle of trachea; assay: Anti-asthmatic activity in guinea pig tracheal smooth muscle ring assessed as reduction in acetylcholine-induced muscle contractions by measuring muscle relaxation at 1.25 mmol/l after 60 mins (reference value: 13.59 +/- 9.14%); assay type: functional, Cavia porcellus; parameters: scale not given: the % may be the effect or the level left; outline: as §1
[4] = test system: Smooth muscle of trachea; assay: Anti-asthmatic activity in guinea pig tracheal smooth muscle ring assessed as reduction in acetylcholine-induced muscle contractions by measuring muscle relaxation at 0.75 mmol/l after 60 mins (reference value: 7.73 +/- 4.81%); assay type: functional, Cavia porcellus; parameters: scale not given: the % may be the effect or the level left; outline: as §1
[5] = test system: Rattus norvegicus; assay: Anti-asthmatic activity in ovalbumin-induced asthmatic Sprague-Dawley rat model assessed as improvement in lung function by measuring dynamic compliance of the airway at 1 g/kg, po co-administered with OVA from day 15 to 21 of experiment period (reference value: 0.46 +/- 0.17); assay type: functional
[6] = test system: Rattus norvegicus; assay: Anti-asthmatic activity in ovalbumin-induced asthmatic Sprague-Dawley rat model assessed as IL-17 levels in serum at 1 g/kg, po co-administered with OVA from day 15 to 21 of experiment period (reference value: 16.85 +/- 1.13 pg/ml); assay type: functional
[7] = test system: Rattus norvegicus; assay: Anti-asthmatic activity in ovalbumin-induced asthmatic Sprague-Dawley rat model assessed as improvement in lung function by measuring airway resistance at 1 g/kg, po co-administered with OVA from day 15 to 21 of experiment period (reference value: 67.33 +/- 10.54); assay type: functional
[8] = test system: Rattus norvegicus; assay: Anti-asthmatic activity in ovalbumin-induced asthmatic Sprague-Dawley rat model assessed as IL-14 levels in serum at 1 g/kg, po co-administered with OVA from day 15 to 21 of experiment period (reference value: 16.04 +/- 1.41 pg/ml); assay type: functional
[9] = test system: Rattus norvegicus; assay: Anti-asthmatic activity in ovalbumin-induced asthmatic Sprague-Dawley rat model assessed as improvement in lung function by measuring airway resistance at 1.6 g/kg, po co-administered with OVA from day 15 to 21 of experiment period (reference value: 67.33 +/- 10.54); assay type: functional
[10] = test system: Rattus norvegicus; assay: Anti-asthmatic activity in ovalbumin-induced asthmatic Sprague-Dawley rat model assessed as IL-17 levels in serum at 1.6 g/kg, po co-administered with OVA from day 15 to 21 of experiment period (reference value: 16.85 +/- 1.13 pg/ml); assay type: functional
[11] = test system: Rattus norvegicus; assay: Anti-asthmatic activity in ovalbumin-induced asthmatic Sprague-Dawley rat model assessed as improvement in lung function by measuring dynamic compliance of the airway at 1.6 g/kg, po co-administered with OVA from day 15 to 21 of experiment period (reference value: 0.46 +/- 0.17); assay type: functional
[12] = test system: Rattus norvegicus; assay: Anti-asthmatic activity in ovalbumin-induced asthmatic Sprague-Dawley rat model assessed as IL-14 levels in serum at 1.6 g/kg, po co-administered with OVA from day 15 to 21 of experiment period (reference value: 16.04 +/- 1.41 pg/ml); assay type: functional
[13] = test system: Rattus norvegicus; assay: Anti-asthmatic activity in ovalbumin-induced asthmatic Sprague-Dawley rat model assessed as IL-17 levels in serum at 0.5 mg/kg, po co-administered with OVA from day 15 to 21 of experiment period (reference value: 16.85 +/- 1.13 pg/ml)
[14] = test system: Rattus norvegicus; assay: Anti-asthmatic activity in ovalbumin-induced asthmatic Sprague-Dawley rat model assessed as improvement in lung function by measuring airway resistance at 0.5 mg/kg, po co-administered with OVA from day 15 to 21 of experiment period (reference value: 67.33 +/- 10.54)
[15] = test system: Rattus norvegicus; assay: Anti-asthmatic activity in ovalbumin-induced asthmatic Sprague-Dawley rat model assessed as improvement in lung function by measuring dynamic compliance of the airway at 0.5 mg/kg, po co-administered with OVA from day 15 to 21 of experiment period (reference value: 0.46 +/- 0.17)
[16] = test system: Rattus norvegicus; assay: Anti-asthmatic activity in ovalbumin-induced asthmatic Sprague-Dawley rat model assessed as IL-14 levels in serum at 0.5 mg/kg, po co-administered with OVA from day 15 to 21 of experiment period (reference value: 16.04 +/- 1.41 pg/ml)

| SMILES | Activity [1] | Activity [2] [nmol/L] | Activity [3] [%] | Activity [4] [%] | further results |
| --- | --- | --- | --- | --- | --- |
| CCN(CC)CC(=O)OC(C)(C)C1CC=C(C)CC1 (stereo not given) | Dose-dependent effect | 9.53 | – | – | – |
| CC1=CCC(C(C)(C)OC(=O)C(C)(C)C)CC1 (stereo not given) | Dose-dependent effect | – | 28.02 | 25.49 | – |
| CC1=CCC(C(C)(C)OC(=O)CSCC(O)CO)CC1 (stereo not given) | Dose-dependent effect | 8.76 | 65.29 | 34.84 | – |
| CC1=CCC(C(C)(C)O)CC1 (stereo not given) | Dose-dependent effect | 8.51 | – | – | Activity [5]: 0.53; Activity [6]: 16.19 pg/mL; Activity [7]: 60.57; Activity [8]: 15.5 pg/mL |
| CC(=O)OC(C)(C)C1CC=C(C)CC1 (stereo not given) | Dose-dependent effect | – | 47.72 | 34.35 | – |
| Cn1c(=O)c2[nH]cnc2n(C)c1=O | Dose-dependent effect | 8.6 | – | – | – |
| CC1=CCC(C(C)(C)OC(=O)CN(CCO)CCO)CC1 (stereo not given) | Dose-dependent effect | 8.94 | – | – | – |
| CC1=CCC(C(C)(C)OC=O)CC1 (stereo not given) | Dose-dependent effect | – | 21.57 | 14.62 | – |
| CC1=CCC(C(C)(C)OC(=O)C(C)C)CC1 (stereo not given) | Dose-dependent effect | – | 22.79 | 19.88 | – |
| CC1=CCC(C(C)(C)OC(=O)CN2CCC(=O)CC2)CC1 (stereo not given) | Dose-dependent effect | – | – | – | – |
| CC1=CCC(C(C)(C)OC(=O)CN2CCOCC2)CC1 (stereo not given) | Dose-dependent effect | 8.81 | – | – | – |
| CC1=CCC(C(C)(C)OC(=O)CSCCO)CC1 (stereo not given) | Dose-dependent effect | 8.82 | – | – | Activity [9]: 41.69; Activity [10]: 15.09 pg/mL; Activity [11]: 0.88; Activity [12]: 14 pg/mL |
| CC1=CCC(C(C)(C)OC(=O)CN2CCC(O)CC2)CC1 (stereo not given) | Dose-dependent effect | 8.98 | – | – | – |
| CC(=O)OCC(=O)[C@@]1(O)[C@H](C)C[C@H]2[C@@H]3CCC4=CC(=O)C=C[C@]4(C)[C@@]3(F)[C@@H](O)C[C@@]21C [DEXAMETHASONE ACETATE] | – | – | – | – | Activity [13]: 16.06 pg/mL; Activity [14]: 41.51; Activity [15]: 0.66; Activity [16]: 14.31 pg/mL |
| CC1=CCC(C(C)(C)OC(=O)CO[N+](=O)[O-])CC1 (stereo not given) | Dose-dependent effect | – | – | – | – |
| CCCCCCCCCCCCCC(=O)OC(C)(C)C1CC=C(C)CC1 (stereo not given) | Dose-dependent effect | – | – | – | – |
| CCC(=O)OC(C)(C)C1CC=C(C)CC1 (stereo not given) | Dose-dependent effect | – | 23.22 | 18.18 | – |
| CC1=CCC(C(C)(C)OC(=O)CN2CCCCC2)CC1 (stereo not given) | Dose-dependent effect | – | – | – | – |
| CCCC(=O)OC(C)(C)C1CC=C(C)CC1 (stereo not given) | Dose-dependent effect | – | 25.47 | 21.2 | – |
| CC1CCC(C(C)(C)O)CC1 (stereo not given) | Dose-dependent effect | – | – | – | – |
| CC1=CCC(C(C)(C)OC(=O)CN(C)CCO)CC1 (stereo not given) | Dose-dependent effect | 9.01 | – | – | Activity [9]: 51.69; Activity [10]: 16.35 pg/mL; Activity [11]: 0.84; Activity [12]: 15.66 pg/mL |
| CCCCCCCCCCCCCCCCCC(=O)OC(C)(C)C1CC=C(C)CC1 (stereo not given) | Dose-dependent effect | – | – | – | – |
